≈ marks a conversion by molar mass, not a printed value. Calls of active or inactive are those of the source. No cut-off for these calls is given here.
How the values were obtained:
Staphylococcus aureus [1] = assay: Antibacterial activity against drug-sensitive Staphylococcus aureus ATCC 6538 by broth microdilution method; type: functional
How it was run: (§1)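 Broth microdilution per CLSI recommendation. MIC is the lowest concentration with no visible growth. MBC is the lowest concentration giving >99.9% reduction in CFU of the initial inoculum. Ampicillin, cefuroxime and vancomycin served as reference agents.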

Staphylococcus aureus [2] = assay: Antibacterial activity against drug-sensitive Staphylococcus aureus ATCC 25923 by broth microdilution method; type: functional; how it was run: as §1
Klebsiella pneumoniae = assay: Antibacterial activity against drug-sensitive Klebsiella pneumoniae ATCC 13883 by broth microdilution method; type: functional, organism-based; how it was run: as §1
Bacillus cereus [3] = assay: Antibacterial activity against drug-sensitive Bacillus cereus ATCC 10876 by broth microdilution method; type: functional; how it was run: as §1
Micrococcus luteus = assay: Antibacterial activity against drug-sensitive Micrococcus luteus ATCC 10240 by broth microdilution method; type: functional; how it was run: as §1
Escherichia coli = assay: Antibacterial activity against drug-sensitive Escherichia coli ATCC 25922 by broth microdilution method; type: functional, organism-based; how it was run: as §1
Staphylococcus aureus [4] = assay: Antibacterial activity against methicillin-resistant Staphylococcus aureus ATCC 14001 by broth microdilution method; type: functional
How it was run: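 Broth microdilution following CLSI recommendations. MIC was read as the lowest concentration giving no visible growth. Ampicillin, cefuroxime and vancomycin were the reference antibacterials.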

Bacillus subtilis [5] = assay: Antibacterial activity against drug-sensitive Bacillus subtilis ATCC 6633 by broth microdilution method; type: functional; how it was run: as §1
Bacillus cereus [6] = assay: Ratio of ampicillin MIC to compound MIC for drug-sensitive Bacillus cereus ATCC 10876 by broth microdilution method; type: functional
[7] = system: Staphylococcus epidermidis; assay: Antibacterial activity against drug-sensitive Staphylococcus epidermidis ATCC 12228 by broth microdilution method; type: functional; how it was run: as §1
Pseudomonas aeruginosa = assay: Antibacterial activity against drug-sensitive Pseudomonas aeruginosa ATCC 9027 by broth microdilution method; type: functional, organism-based; how it was run: as §1
Bacillus subtilis [8] = assay: Ratio of ampicillin MIC to compound MIC for drug-sensitive Bacillus subtilis ATCC 6633 by broth microdilution method; type: functional
Proteus mirabilis = assay: Antibacterial activity against drug-sensitive Proteus mirabilis ATCC 12453 by broth microdilution method; type: functional, organism-based; how it was run: as §1
Staphylococcus aureus [9] = assay: Ratio of MBC to MIC for methicillin-resistant Staphylococcus aureus ATCC 14001; type: functional
How it was run: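 Broth microdilution following CLSI recommendations. MIC was the lowest concentration with no visible growth. MBC was the lowest concentration giving a >99.9% reduction in CFU relative to the initial inoculum. The ratio was taken from these two values.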

Bacillus cereus [10] = assay: Ratio of cefuroxime MIC to compound MIC for drug-sensitive Bacillus cereus ATCC 10876 by broth microdilution method; type: functional

| Structure (SMILES) | MBC (Staphylococcus aureus [1]) | MIC (Staphylococcus aureus [1]) | MBC (Staphylococcus aureus [2]) | MIC (Staphylococcus aureus [2]) | Activity (Klebsiella pneumoniae) | MBC (Bacillus cereus [3]) | MIC (Bacillus cereus [3]) | MBC (Micrococcus luteus) | MIC (Micrococcus luteus) | Activity (Escherichia coli) | MBC (Staphylococcus aureus [4]) | MIC (Staphylococcus aureus [4]) | MBC (Bacillus subtilis [5]) | MIC (Bacillus subtilis [5]) | Ratio (Bacillus cereus [6]) | MBC [7] | MIC [7] | Activity (Pseudomonas aeruginosa) | Activity (Proteus mirabilis) | Ratio (Staphylococcus aureus [9]) | also measured |
| --- | --- | --- | --- | --- | --- | --- | --- | --- | --- | --- | --- | --- | --- | --- | --- | --- | --- | --- | --- | --- | --- |
| Clc1ccccc1-c1nnc2sc(Nc3ccc(Br)cc3)nn12 | 62.5 µg/mL (≈ 154 µM) | 7.81 µg/mL (≈ 19.2 µM) | 15.6 µg/mL (≈ 38.4 µM) | 1.95 µg/mL (≈ 4.79 µM) | inactive | 15.6 µg/mL (≈ 38.4 µM) | 7.81 µg/mL (≈ 19.2 µM) | 7.81 µg/mL (≈ 19.2 µM) | 7.81 µg/mL (≈ 19.2 µM) | inactive | 15.6 µg/mL (≈ 38.4 µM) | 1.95 µg/mL (≈ 4.79 µM) | 15.6 µg/mL (≈ 38.4 µM) | 1.95 µg/mL (≈ 4.79 µM) | 8 | 3.91 µg/mL (≈ 9.61 µM) | 0.98 µg/mL (≈ 2.41 µM) | inactive | inactive | 8 | Ratio (Bacillus subtilis [8]): 8 |
| Brc1ccc(Nc2nn3c(-c4ccccc4)nnc3s2)cc1 | 125 µg/mL (≈ 336 µM) | 15.6 µg/mL (≈ 42 µM) | 31.2 µg/mL (≈ 83.9 µM) | 0.98 µg/mL (≈ 2.63 µM) | inactive | 15.6 µg/mL (≈ 42 µM) | 15.6 µg/mL (≈ 42 µM) | 7.81 µg/mL (≈ 21 µM) | 3.91 µg/mL (≈ 10.5 µM) | inactive | 62.5 µg/mL (≈ 168 µM) | 7.81 µg/mL (≈ 21 µM) | 1.91 µg/mL (≈ 5.13 µM) | 0.98 µg/mL (≈ 2.63 µM) | 4 | 0.98 µg/mL (≈ 2.63 µM) | 0.49 µg/mL (≈ 1.32 µM) | inactive | inactive | 8 | Ratio (Bacillus cereus [10]): 2; Ratio (Bacillus subtilis [8]): 16 |
| Clc1cccc(-c2nnc3sc(Nc4ccc(Br)cc4)nn23)c1 | 31.2 µg/mL (≈ 76.8 µM) | 0.49 µg/mL (≈ 1.2 µM) | 31.2 µg/mL (≈ 76.8 µM) | 0.98 µg/mL (≈ 2.41 µM) | inactive | 31.2 µg/mL (≈ 76.8 µM) | 15.6 µg/mL (≈ 38.4 µM) | 3.91 µg/mL (≈ 9.61 µM) | 3.91 µg/mL (≈ 9.61 µM) | inactive | 125 µg/mL (≈ 307 µM) | 0.98 µg/mL (≈ 2.41 µM) | 1.95 µg/mL (≈ 4.79 µM) | 1.95 µg/mL (≈ 4.79 µM) | 4 | 3.91 µg/mL (≈ 9.61 µM) | 0.98 µg/mL (≈ 2.41 µM) | inactive | inactive | 128 | Ratio (Bacillus cereus [10]): 2 |
| Clc1ccc(Nc2nn3c(-c4ccccc4)nnc3s2)cc1 | 31.2 µg/mL (≈ 95.3 µM) | 15.6 µg/mL (≈ 47.7 µM) | 31.2 µg/mL (≈ 95.3 µM) | 3.91 µg/mL (≈ 11.9 µM) | inactive | 15.6 µg/mL (≈ 47.7 µM) | 15.6 µg/mL (≈ 47.7 µM) | 15.6 µg/mL (≈ 47.7 µM) | 7.81 µg/mL (≈ 23.8 µM) | inactive | 62.5 µg/mL (≈ 191 µM) | 1.95 µg/mL (≈ 5.95 µM) | 7.81 µg/mL (≈ 23.8 µM) | 1.95 µg/mL (≈ 5.95 µM) | 4 | 3.91 µg/mL (≈ 11.9 µM) | 0.98 µg/mL (≈ 2.99 µM) | inactive | inactive | 32 | Ratio (Bacillus cereus [10]): 2; Ratio (Bacillus subtilis [8]): 8 |
| CN[C@H](CC(C)C)C(=O)N[C@H]1C(=O)N[C@@H](CC(N)=O)C(=O)N[C@H]2C(=O)N[C@H]3C(=O)N[C@H](C(=O)N[C@H](C(=O)O)c4cc(O)cc(O)c4-c4cc3ccc4O)[C@H](O)c3ccc(c(Cl)c3)Oc3cc2cc(c3O[C@@H]2O[C@H](CO)[C@@H](O)[C@H](O)[C@H]2O[C@H]2C[C@](C)(N)[C@H](O)[C@H](C)O2)Oc2ccc(cc2Cl)[C@H]1O [VANCOMYCIN] | 1.95 µg/mL (≈ 1.35 µM) | 0.49 µg/mL (≈ 0.338 µM) | 7.81 µg/mL (≈ 5.39 µM) | 0.98 µg/mL (≈ 0.676 µM) | – | 31.2 µg/mL (≈ 21.6 µM) | 0.98 µg/mL (≈ 0.676 µM) | 0.49 µg/mL (≈ 0.338 µM) | 0.25 µg/mL (≈ 0.173 µM) | – | 3.91 µg/mL (≈ 2.7 µM) | 0.98 µg/mL (≈ 0.676 µM) | 0.49 µg/mL (≈ 0.338 µM) | 0.25 µg/mL (≈ 0.173 µM) | – | 1.95 µg/mL (≈ 1.35 µM) | 0.98 µg/mL (≈ 0.676 µM) | – | – | 4 | – |
| Clc1ccc(Nc2nn3c(-c4cccc(Cl)c4)nnc3s2)cc1 | 31.2 µg/mL (≈ 86.3 µM) | 0.49 µg/mL (≈ 1.35 µM) | 31.2 µg/mL (≈ 86.3 µM) | 1.95 µg/mL (≈ 5.38 µM) | inactive | 15.6 µg/mL (≈ 43.1 µM) | 7.81 µg/mL (≈ 21.6 µM) | 3.91 µg/mL (≈ 10.8 µM) | 3.91 µg/mL (≈ 10.8 µM) | inactive | 62.5 µg/mL (≈ 173 µM) | 0.98 µg/mL (≈ 2.71 µM) | 1.95 µg/mL (≈ 5.38 µM) | 1.95 µg/mL (≈ 5.38 µM) | 8 | 3.91 µg/mL (≈ 10.8 µM) | 0.98 µg/mL (≈ 2.71 µM) | inactive | inactive | 64 | Ratio (Bacillus cereus [10]): 4; Ratio (Bacillus subtilis [8]): 8 |
| Clc1ccc(-c2nnc3sc(Nc4ccc(Br)cc4)nn23)cc1 | 31.2 µg/mL (≈ 76.8 µM) | 0.98 µg/mL (≈ 2.41 µM) | 31.2 µg/mL (≈ 76.8 µM) | 1.95 µg/mL (≈ 4.79 µM) | inactive | 15.6 µg/mL (≈ 38.4 µM) | 15.6 µg/mL (≈ 38.4 µM) | 15.6 µg/mL (≈ 38.4 µM) | 15.6 µg/mL (≈ 38.4 µM) | inactive | 125 µg/mL (≈ 307 µM) | 7.81 µg/mL (≈ 19.2 µM) | 1.95 µg/mL (≈ 4.79 µM) | 1.95 µg/mL (≈ 4.79 µM) | 4 | 1.95 µg/mL (≈ 4.79 µM) | 1.95 µg/mL (≈ 4.79 µM) | inactive | inactive | 16 | Ratio (Bacillus cereus [10]): 2; Ratio (Bacillus subtilis [8]): 8 |
| Clc1ccc(Nc2nn3c(-c4ccc(Cl)cc4)nnc3s2)cc1 | 62.5 µg/mL (≈ 173 µM) | 0.98 µg/mL (≈ 2.71 µM) | 62.5 µg/mL (≈ 173 µM) | 3.91 µg/mL (≈ 10.8 µM) | inactive | 31.2 µg/mL (≈ 86.3 µM) | 7.81 µg/mL (≈ 21.6 µM) | 31.2 µg/mL (≈ 86.3 µM) | 15.6 µg/mL (≈ 43.1 µM) | inactive | 62.5 µg/mL (≈ 173 µM) | 7.81 µg/mL (≈ 21.6 µM) | 7.81 µg/mL (≈ 21.6 µM) | 3.91 µg/mL (≈ 10.8 µM) | 8 | 15.6 µg/mL (≈ 43.1 µM) | 3.91 µg/mL (≈ 10.8 µM) | inactive | inactive | 8 | Ratio (Bacillus subtilis [8]): 4 |
| CC1(C)S[C@@H]2[C@H](NC(=O)[C@H](N)c3ccccc3)C(=O)N2[C@H]1C(=O)O [AMPICILLIN] | – | – | – | – | – | – | 62.5 µg/mL (≈ 179 µM) | – | – | – | – | – | – | – | – | – | – | – | – | – | – |
| CO/N=C(\C(=O)N[C@@H]1C(=O)N2C(C(=O)O)=C(COC(N)=O)CS[C@H]12)c1ccco1 [CEFUROXIME] | – | 0.98 µg/mL (≈ 2.31 µM) | – | 0.49 µg/mL (≈ 1.15 µM) | – | – | 31.2 µg/mL (≈ 73.6 µM) | – | 0.98 µg/mL (≈ 2.31 µM) | – | – | – | – | 15.6 µg/mL (≈ 36.8 µM) | – | – | 0.24 µg/mL (≈ 0.566 µM) | – | – | – | – |
| Clc1ccc(Nc2nn3c(-c4ccccc4Cl)nnc3s2)cc1 | 15.6 µg/mL (≈ 43.1 µM) | 15.6 µg/mL (≈ 43.1 µM) | 31.2 µg/mL (≈ 86.3 µM) | 15.6 µg/mL (≈ 43.1 µM) | inactive | 3.91 µg/mL (≈ 10.8 µM) | 3.91 µg/mL (≈ 10.8 µM) | 15.6 µg/mL (≈ 43.1 µM) | 7.81 µg/mL (≈ 21.6 µM) | inactive | 62.5 µg/mL (≈ 173 µM) | 1.95 µg/mL (≈ 5.38 µM) | 15.6 µg/mL (≈ 43.1 µM) | 3.91 µg/mL (≈ 10.8 µM) | 16 | 15.6 µg/mL (≈ 43.1 µM) | 3.91 µg/mL (≈ 10.8 µM) | inactive | inactive | 32 | Ratio (Bacillus cereus [10]): 8; Ratio (Bacillus subtilis [8]): 4 |
